Calls of active or inactive are those of the source. The calls are words filed in the database; no cut-off is given here.
How the values were obtained:
[1] = target: T1, Sphingosine 1-phosphate receptor 1 (Homo sapiens, UniProt P21453); test: Agonist activity at human S1P1 receptor assessed as cAMP accumulation by HTRF assay; format: functional
In short: (§1)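 HTRF cyclase (cAMP) functional assay at S1P1 of each species; EC50 taken as mean of three or more replicates; efficacy given as % agonism relative to S1P.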

[2] = target: T1, Sphingosine 1-phosphate receptor 1; test: Agonist activity at human S1P1 receptor assessed as cAMP accumulation by HTRF assay relative to S1P; format: functional; in short: as §1
[3] = Half life in rat liver microsomes; format: ADME
In short: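 Stability on incubation with liver microsomes of each species; half-life reported.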

Mus musculus = test: Reduction in disease severity in C57Bl/6 mouse experimental autoimmune encephalomyelitis model of multiple sclerosis at 1 mg/kg dosed once daily beginning on day 18 and continued to day 37; format: functional, organism-based; set-up: dose 1 mg/kg
In short: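 Female C57Bl/6 mice with MOG35–55-induced EAE; once-daily treatment started day 18 after severe disease onset and continued to day 37; vehicle 0.5% methylcellulose; clinical scoring.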

Rattus norvegicus [4] = test: Reduction in ankle diameter in Lewis rat collagen-induced arthritis model at 1 mg/kg, po qd measured on day 17 (reference value: +/- inches); format: functional
In short: (§2)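 Female Lewis rats with collagen-induced arthritis, prophylactic daily oral dosing; ankle diameter (inches) and body weight recorded at day 17 end point; mean ± SEM.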

Rattus norvegicus [5] = test: Induction of body weight regain in Lewis rat collagen-induced arthritis model at 1 mg/kg, po qd measured on day 17 (reference value: 160.3 +/- 2.3 g); format: functional
Rattus norvegicus [6] = test: Induction of body weight regain in Lewis rat collagen-induced arthritis model at 0.075 mg/kg, po qd measured on day 17 (reference value: 160.3 +/- 2.3 g); format: functional
Rattus norvegicus [7] = test: Reduction in ankle diameter in Lewis rat collagen-induced arthritis model at 0.075 mg/kg, po qd measured on day 17 (reference value: +/- inches); format: functional; in short: as §2
[8] = Activation of Inward rectifier potassium channel in human atrial myocytes; format: cell-based; details: Cardiac atrium
In short: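 In vitro activation of the inward-rectifying potassium channel (IKACh) in human atrial myocytes, run alongside S1P as reference agonist; potency expressed as EC50.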

T1 sequence (P21453 whole entry): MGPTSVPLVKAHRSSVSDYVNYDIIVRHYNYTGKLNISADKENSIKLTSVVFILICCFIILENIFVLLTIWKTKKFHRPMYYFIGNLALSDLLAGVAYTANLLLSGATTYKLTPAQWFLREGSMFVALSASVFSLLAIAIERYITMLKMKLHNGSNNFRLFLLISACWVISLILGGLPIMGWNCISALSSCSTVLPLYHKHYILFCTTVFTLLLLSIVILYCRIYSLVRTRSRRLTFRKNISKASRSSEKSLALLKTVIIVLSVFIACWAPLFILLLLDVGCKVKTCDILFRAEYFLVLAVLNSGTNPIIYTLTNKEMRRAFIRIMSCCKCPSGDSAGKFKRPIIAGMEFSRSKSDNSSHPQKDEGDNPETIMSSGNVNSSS

SMILES | EC50 [1] [nM] | Emax [2] [%] | further results
O=C(O)CC1CCc2c1[nH]c1ccc(OCc3cc(C(F)(F)F)cc(C(F)(F)F)c3)cc21 (racemic) |  | 98 | 
N#Cc1cc(COc2ccc3[nH]c4c(c3c2)CCC4CC(=O)O)cc(OC(F)(F)F)c1 (racemic) |  | 90 | 
O=C(O)C[C@@H]1CCc2c1[nH]c1ccc(OCc3ccc(C4CCCC4)c(C(F)(F)F)c3)cc21 | 0.09 | 103 | half-life [3]: 9 min
N#Cc1cc(COc2ccc3[nH]c4c(c3c2)CCC4CC(=O)O)ccc1C1CCCCC1 (racemic) | 0.087 | 98 | 
N#Cc1cc(COc2ccc3[nH]c4c(c3c2)CCC4CC(=O)O)ccc1OC(F)(F)F (racemic) | 1.7 | 109 | 
O=C(O)CC1CCc2c1[nH]c1ccc(OCc3ccc(C4CCCC4)c(C(F)(F)F)c3)cc21 (racemic) | 0.073 | 104 | 
COc1ccc(COc2ccc3[nH]c4c(c3c2)CCC4CC(=O)O)cc1C#N (racemic) | 120 | 136 | 
CCCCCCCCc1ccc(CCC(N)(CO)CO)cc1 [FINGOLIMOD] |  |  | Activity (Mus musculus): Active; Activity (Rattus norvegicus [4]): 0.2694 inches; Activity (Rattus norvegicus [5]): 181.9 g
CN(Cc1cnc2nc(N)nc(N)c2n1)c1ccc(C(=O)N[C@@H](CCC(=O)O)C(=O)O)cc1 [METHOTREXATE] |  |  | Activity (Rattus norvegicus [6]): 181.7 g; Activity (Rattus norvegicus [7]): 0.2795 inches
CCCCCCCCCCCCC/C=C/[C@@H](O)[C@@H](N)COP(=O)(O)O | 0.062 |  | EC50 [8]: 2.1 nM

More lines, main results first:

EC50 [1] [nM] | Emax [2] [%] | SMILES | further results
0.49 | 107 | CCCc1ccc(COc2ccc3[nH]c4c(c3c2)CCC4CC(=O)O)cc1C(F)(F)F (racemic) | 
159 | 117 | O=C(O)CC1CCc2c1[nH]c1ccc(OCc3ccc(Cl)c(C(F)(F)F)c3)cc21 (racemic) | 
55.8 | 112 | CC(C)(C)Cc1ccc(COc2ccc3[nH]c4c(c3c2)CCC4CC(=O)O)cc1C(F)(F)F (racemic) | 
3.68 | 118 | O=C(O)CC1CCc2c1[nH]c1ccc(OCc3ccc(C4CC4)c(C(F)(F)F)c3)cc21 (racemic) | 
4.58 | 111 | O=C(O)CC1CCc2c1[nH]c1ccc(OCc3ccc(CC4CCCCC4)c(C(F)(F)F)c3)cc21 (racemic) | 
0.45 | 109 | O=C(O)CC1CCc2c1[nH]c1ccc(OCc3ccc(C4CCC4)c(C(F)(F)F)c3)cc21 (racemic) | 
0.44 | 103 | CC(C)Cc1ccc(COc2ccc3[nH]c4c(c3c2)CCC4CC(=O)O)cc1C(F)(F)F (racemic) | 
0.077 | 96 | O=C(O)CC1CCc2c1[nH]c1ccc(OCc3ccc(C4CCCCC4)c(C(F)(F)F)c3)cc21 (racemic) | 
141 | 104 | N#Cc1ccc(COc2ccc3[nH]c4c(c3c2)CCC4CC(=O)O)cc1C(F)(F)F (racemic) | 

Source: ChEMBL document CHEMBL3352115, “Discovery of APD334: Design of a Clinical Stage Functional Antagonist of the Sphingosine-1-phosphate-1 Receptor” (ACS Med Chem Lett, 2014)
